Laboratory results reported in publication PMC3032084 (Nature chemical biology, 2009).
Entries after “also recorded” stand apart in the source; their conditions may differ.

Experiments:
[1] = target: PTHR variant that lacks the N domain and is tagged extracellularly with GFP; assay: FRET or BRET
PTHR = conditions: membranes, ref [6]; cited from earlier work
PTHR (GFP-N-PTHR) = target: T1, PTHR (GFP-N-PTHR) (Homo sapiens, UniProt Q03431); format: binding; conditions: for ligand dissociation after washout: GFP fluorescence recovery after rapid removal of ligand; for decrease in GFP emission: saturating concentration (15 μM), hormone binding to receptor
T1 sequence (Q03431 27-593): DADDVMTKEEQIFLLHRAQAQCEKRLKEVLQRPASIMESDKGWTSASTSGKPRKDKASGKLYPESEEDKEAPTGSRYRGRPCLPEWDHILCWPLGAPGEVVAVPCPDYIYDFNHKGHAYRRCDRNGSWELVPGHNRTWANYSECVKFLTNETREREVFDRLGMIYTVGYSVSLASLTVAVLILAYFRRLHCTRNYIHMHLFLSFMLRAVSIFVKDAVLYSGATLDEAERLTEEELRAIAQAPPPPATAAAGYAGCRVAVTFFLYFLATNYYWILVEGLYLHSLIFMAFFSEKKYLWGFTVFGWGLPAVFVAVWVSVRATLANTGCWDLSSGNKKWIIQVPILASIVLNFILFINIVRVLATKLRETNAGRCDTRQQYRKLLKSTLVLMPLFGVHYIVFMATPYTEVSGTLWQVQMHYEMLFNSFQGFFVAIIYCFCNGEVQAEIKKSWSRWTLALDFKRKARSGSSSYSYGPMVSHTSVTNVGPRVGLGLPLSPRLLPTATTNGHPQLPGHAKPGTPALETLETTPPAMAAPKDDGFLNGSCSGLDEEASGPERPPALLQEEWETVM

GFP-N-PTHR = assay: Live cell confocal co-localization of ligand with GFP-N-PTHR; format: cell-based; conditions: TMR-labeled ligand, after washout
Gαs-GFP = assay: Live cell confocal co-localization of ligand with Gαs-GFP; format: cell-based; conditions: TMR-labeled ligand, after washout
adenylyl cyclases = assay: Co-localization of ligand with BODIPY-Fsk labeled adenylyl cyclases; format: cell-based; conditions: cells transiently transfected with PTHR
Method in brief: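 HEK293 cells transiently transfected with PTHR. Cellular adenylyl cyclases labeled with BODIPY-labeled forskolin, which labels all cells. A TMR-labeled test peptide ligand marks only the PTHR-expressing cells. After ligand binding, the distribution of the BODIPY-Fsk signal is compared with the ligand signal (internalized punctae vs diffuse) by live-cell fluorescence imaging.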

YFP-labeled PTHR = YFP-labeled PTHR (UniProt Q03431); assay: FRET or BRET
Rab7-GFP = assay: Co-localization of ligand with Rab7-GFP late endosomes; format: cell-based; conditions: even after 30 min of incubation
[2] = tested on: early endosomal antigen 1 (EEA-1); assay: Co-localization of ligand with GFP-tagged EEA-1; format: cell-based; conditions: data not shown
[3] = target: T2, PTHR co-expressed with DN-Gs (Homo sapiens, UniProt Q03431); assay: Ligand dissociation by FRET with co-expressed dominant-negative Gαs; format: binding; conditions: co-expression of DN-Gs
T2 sequence (Q03431 27-593): T1 sequence (Q03431 27-593)

Rab5-GFP = assay: Co-localization of ligand with Rab5-GFP early endosomes; format: cell-based; conditions: Rab5-GFP-transfected cells
Method in brief: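 Live HEK293 cells transfected with Rab5-GFP were imaged at room temperature 48 h post-transfection by spinning-disc confocal microscopy. Cells were washed with HEPES buffer containing 0.1% BSA. TMR-labelled ligand was added and removed by perfusion. Z-stacks were taken at 0.3-μm steps. Co-localization was scored by Pearson's correlation coefficient.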

[4] = target: PTHR N-terminally tagged with green fluorescent protein (UniProt Q03431); assay: FRET or BRET
PTHR (PTHR-CFP/YFP) = target: T3, PTHR (PTHR-CFP/YFP) (Homo sapiens, UniProt Q03431); assay: PTHR activation/deactivation by intramolecular FRET; format: cell-based; conditions: PTHR-CFP/YFP FRET after washout
T3 sequence (Q03431 27-462 limits assumed): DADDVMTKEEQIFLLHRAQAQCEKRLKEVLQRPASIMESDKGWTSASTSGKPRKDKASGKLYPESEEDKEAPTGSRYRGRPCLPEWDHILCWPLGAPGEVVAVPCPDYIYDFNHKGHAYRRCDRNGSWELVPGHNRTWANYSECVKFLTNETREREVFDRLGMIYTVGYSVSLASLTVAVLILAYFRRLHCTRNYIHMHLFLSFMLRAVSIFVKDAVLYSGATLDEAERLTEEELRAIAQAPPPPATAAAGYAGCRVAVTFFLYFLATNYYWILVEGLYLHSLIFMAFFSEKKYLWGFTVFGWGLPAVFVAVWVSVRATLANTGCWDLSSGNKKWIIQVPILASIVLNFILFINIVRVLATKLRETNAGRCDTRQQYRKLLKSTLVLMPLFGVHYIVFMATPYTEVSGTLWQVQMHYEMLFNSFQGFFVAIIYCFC

[5] = tested on: cAMP via PTHR in HEK293 cells; assay: cAMP accumulation/degradation by FRET sensor Epac-CFP/YFP; format: cell-based; conditions: PTHrP1–36 100 nM, PTH1–34 text 1−10 nM

**Q.** Which tau, dissociation (single step) [1] does the source give for “M-PTH(1-14) labelled with tetramethylrhodamine (peptide)” here?
**A.** 15.8 s

**Q.** Which “stability of radioligand binding with GTPγS” value (PTHR) does the source give for ^125I-PTH1–34: radioligand of PTH1–34 here?
**A.** remains mostly stable in the presence of GTPγS

**Q.** With PTHrP1–36-TMR: TMR-labeled PTHrP1–36 as the substance, how does the “ligand dissociation after washout” value (PTHR (GFP-N-PTHR)) read?
**A.** complete dissociation of the ligand from the receptor

**Q.** What about the “decrease in GFP emission” value (PTHR (GFP-N-PTHR)) of the same substance?
**A.** ~ 20%

**Q.** What about the “co-localization with GFP-N-PTHR” value (GFP-N-PTHR) of the same substance?
**A.** did not co-localize with either GFP-N-PTHR or Gαs-GFP; also recorded: alone is detected as small puntae at internalized sites

**Q.** And the “co-localization with Gαs-GFP” value (Gαs-GFP)?
**A.** did not co-localize with either GFP-N-PTHR or Gαs-GFP; also recorded: only ligand-containing vesicles are observed

**Q.** What about the “BODIPY-Fsk (adenylyl cyclase) distribution/co-localization with ligand” value (adenylyl cyclases) of the same substance?
**A.** the labeled forskolin remained diffuse

**Q.** For “Gs-CFP (Gαs/Gβ1/Gγ2-CFP) (from UniProt P63092 1-394; P62873 1-340; P59768 1-71) (complex; other documents disagree on this pair)”, which tau, PTHR-Gs dissociation (turn off) after washout of PTHrP(1-36) (YFP-labeled PTHR) is on record?
**A.** 48.1 s

**Q.** And the tau, PTHR-Gs interaction (switch on) with PTH(1-34) (YFP-labeled PTHR)?
**A.** 0.96 s

**Q.** What about the tau, PTHR-Gs interaction (switch on) with PTHrP(1-36) (YFP-labeled PTHR) of the same substance?
**A.** 1.58 s

**Q.** With “PTH1–34-TMR: PTH ligand tagged at Lys13 with tetramethylrhodamine” as the substance, how does the “ligand dissociation after washout” value (PTHR (GFP-N-PTHR)) read?
**A.** most of the ligand remaining bound to the receptor after washout

**Q.** And the “decrease in GFP emission” value (PTHR (GFP-N-PTHR))?
**A.** ~ 20%

**Q.** And the “co-localization with GFP-N-PTHR” value (GFP-N-PTHR)?
**A.** strong co-localization with both GFP-N-PTHR and Gas-GFP; also recorded: little or no TMR fluorescence from PTH1–34-TMR was detected at the cell surface; also recorded: remained closely associated during receptor internalization

**Q.** What about the “co-localization with Rab7-GFP” value (Rab7-GFP) of the same substance?
**A.** No co-localization

**Q.** What about the “co-localization with EEA-1-GFP” value [2] of the same substance?
**A.** also co-localized with the early endosomal antigen 1 (EEA-1)

**Q.** And the “co-localization with Gαs-GFP” value (Gαs-GFP)?
**A.** strong co-localization with both GFP-N-PTHR and Gas-GFP; also recorded: persisted over a period of 30 min in endosomes but not at the cell surface

**Q.** What about the “effect of DN-Gs on ligand release” value [3] of the same substance?
**A.** no effect

**Q.** And the “co-localization with Rab5-labeled endosomes” value (Rab5-GFP)?
**A.** all of the internalized PTH1–34-TMR co-localized with Rab5-labeled endosomes

**Q.** What about the “BODIPY-Fsk (adenylyl cyclase) distribution/co-localization with ligand” value (adenylyl cyclases) of the same substance?
**A.** strongly co-localized with the ligand as internalized punctae

**Q.** Which koff, fast step (intercept) [4] does the source give for “PTH(1-34) tagged at Lys13 with tetramethylrhodamine (peptide)” here?
**A.** 0.46 s⁻¹

**Q.** And the tau fast, dissociation (turn off) [4]?
**A.** 1.5 s

**Q.** And the tau slow, association (switch on) [4]?
**A.** 1.15 s

**Q.** Which results are given for PTH1–84: PTH is represented by PTH1–84?
**A.** persistence of active receptor state after ligand removal (PTHR (PTHR-CFP/YFP)): stable active state that persisted well after removal of ligand; Epac-FRET (cAMP) signal after ligand washout [5]: remained fully stable after washout

**Q.** With “^125I-PTHrP1–36: radioligand of PTHrP1–36” as the substance, how does the “stability of radioligand binding with GTPγS” value (PTHR) read?
**A.** mostly destabilized by GTPγS
